Data published in ChEMBL document CHEMBL5724801, “EUbOPEN Chemogenomics Library - Multiplex” (2024).
Values joined by “and” are separate entries in the source; they are usually repeats but may differ in a detail not shown here. Equal values may be shown once.

The compounds below were run on HEK-293T (assay: Multiplex assay against HEK293T). Conditions: human, 12 h, 1 µM, compound concentration 1 uM.
Type: toxicity, cell-based
In short: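 Tubulin, mitochondrial-mass and membrane-permeability phenotypes are per cents of healthy-nucleus cells. Cells were gated by CellPathfinder machine learning into Hoechst high-intensity objects or normal cells, normal cells into healthy, pyknosed or fragmented nuclei, and pyknosed cells into mitotic or apoptotic. Before that, live cells stained at seeding with Hoechst33342, BioTracker Green Microtubule Cytoskeleton Dye, MitoTracker Red and Annexin V Alexa Fluor 680 were imaged on a CQ1 microscope at 37°C and 5% CO2 after compound addition.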
For C[C@H](NC(=O)c1c(C(F)F)nn(C)c1Oc1cccc(C(F)(F)F)c1)c1ccc(C(=O)O)cc1 [PALUPIPRANT], the “Population Apoptotic (%)” value was 40% and 27%, the “Population Fragmented Nuclei (%)” value was 6% and the “Population Healthy Nuclei (%)” value was 80% and 83%. The “Population Hoechst High Intensity Objects (%)” value was 7% and 5%, the “Population Membrane Permeable-Phenotype (%)” value was 0% and the “Population Mitochondria Different-Phenotype (%)” value was 44% and 60%. For the same compound, the “Population Mitotic Cells (%)” value was 59% and 72%, the “Population Normal (%)” value was 92% and 94% and the “Population Pyknosed Nuclei (%)” value was 13% and 10%. The “Population Tubulin-Different-Phenotype (%)” value was 28% and the “Total Cell Count” value was 407 and 475. In the case of Nc1nc(CC(=O)Nc2ccc(CCNC[C@H](O)c3ccccc3)cc2)cs1 [MIRABEGRON], the “Population Apoptotic (%)” value is reported as 22% and 55%, the “Population Fragmented Nuclei (%)” value is reported as 5% and 8% and the “Population Healthy Nuclei (%)” value is reported as 84% and 80%. The “Population Hoechst High Intensity Objects (%)” value was 5%, the “Population Membrane Permeable-Phenotype (%)” value was 0% and the “Population Mitochondria Different-Phenotype (%)” value was 45% and 56%. For the same compound, the “Population Mitotic Cells (%)” value was 77% and 44%, the “Population Normal (%)” value was 94% and the “Population Pyknosed Nuclei (%)” value was 10% and 11%. The “Population Tubulin-Different-Phenotype (%)” value was 19% and the “Total Cell Count” value was 455 and 332.

Same assay, conditions: human, 12 h, 10 µM, compound concentration 10 uM
C[C@H](NC(=O)c1c(C(F)F)nn(C)c1Oc1cccc(C(F)(F)F)c1)c1ccc(C(=O)O)cc1 [PALUPIPRANT] was tested, and the “Population Apoptotic (%)” value was 38% and 60%, the “Population Fragmented Nuclei (%)” value was 7% and 5% and the “Population Healthy Nuclei (%)” value was 76% and 77%. For the same compound, the “Population Hoechst High Intensity Objects (%)” value was 7% and 10%, the “Population Membrane Permeable-Phenotype (%)” value was 0% and the “Population Mitochondria Different-Phenotype (%)” value was 55% and 68%. The “Population Mitotic Cells (%)” value was 61% and 40%, the “Population Normal (%)” value was 92% and 89% and the “Population Pyknosed Nuclei (%)” value was 16% and 17%. The “Population Tubulin-Different-Phenotype (%)” value was 40% and 27% and the “Total Cell Count” value was 371 and 293. With Nc1nc(CC(=O)Nc2ccc(CCNC[C@H](O)c3ccccc3)cc2)cs1 [MIRABEGRON] the “Population Apoptotic (%)” value was 32% and 44%, the “Population Fragmented Nuclei (%)” value was 5% and 11% and the “Population Healthy Nuclei (%)” value was 77% and 74%. For the same compound, the “Population Hoechst High Intensity Objects (%)” value was 7% and 8%, the “Population Membrane Permeable-Phenotype (%)” value was 0% and the “Population Mitochondria Different-Phenotype (%)” value was 51% and 64%. The “Population Mitotic Cells (%)” value was 67% and 56%, the “Population Normal (%)” value was 92% and 91% and the “Population Pyknosed Nuclei (%)” value was 17% and 14%. The “Population Tubulin-Different-Phenotype (%)” value was 41% and 29% and the “Total Cell Count” value was 423 and 388.

Same assay, conditions: human, 24 h, 1 µM, compound concentration 1 uM
C[C@H](NC(=O)c1c(C(F)F)nn(C)c1Oc1cccc(C(F)(F)F)c1)c1ccc(C(=O)O)cc1 [PALUPIPRANT] was tested, and the “Population Apoptotic (%)” value was 36% and 46%, the “Population Fragmented Nuclei (%)” value was 9% and 7% and the “Population Healthy Nuclei (%)” value was 80% and 83%. The “Population Hoechst High Intensity Objects (%)” value was 5% and 4%, the “Population Membrane Permeable-Phenotype (%)” value was 1% and 0% and the “Population Mitochondria Different-Phenotype (%)” value was 27% and 35%. The “Population Mitotic Cells (%)” value was 63% and 53%, the “Population Normal (%)” value was 94% and 95% and the “Population Pyknosed Nuclei (%)” value was 10% and 9%. For the same compound, the “Population Tubulin-Different-Phenotype (%)” value was 18% and 19% and the “Total Cell Count” value was 527 and 604. In the case of Nc1nc(CC(=O)Nc2ccc(CCNC[C@H](O)c3ccccc3)cc2)cs1 [MIRABEGRON], the “Population Apoptotic (%)” value is reported as 28% and 27%, the “Population Fragmented Nuclei (%)” value is reported as 10% and 8% and the “Population Healthy Nuclei (%)” value is reported as 80% and 83%. For the same compound, the “Population Hoechst High Intensity Objects (%)” value was 2% and 3%, the “Population Membrane Permeable-Phenotype (%)” value was 0% and the “Population Mitochondria Different-Phenotype (%)” value was 30% and 41%. The “Population Mitotic Cells (%)” value was 71% and 72%, the “Population Normal (%)” value was 97% and 96% and the “Population Pyknosed Nuclei (%)” value was 9% and 7%. The “Population Tubulin-Different-Phenotype (%)” value was 14% and 13% and the “Total Cell Count” value was 635 and 390.

Same assay, conditions: human, 24 h, 10 µM, compound concentration 10 uM
In the case of C[C@H](NC(=O)c1c(C(F)F)nn(C)c1Oc1cccc(C(F)(F)F)c1)c1ccc(C(=O)O)cc1 [PALUPIPRANT], the “Population Apoptotic (%)” value is reported as 26% and 55%, the “Population Fragmented Nuclei (%)” value is reported as 9% and 7% and the “Population Healthy Nuclei (%)” value is reported as 74% and 79%. For the same compound, the “Population Hoechst High Intensity Objects (%)” value was 3% and 7%, the “Population Membrane Permeable-Phenotype (%)” value was 0% and the “Population Mitochondria Different-Phenotype (%)” value was 46% and 52%. For the same compound, the “Population Mitotic Cells (%)” value was 73% and 44%, the “Population Normal (%)” value was 96% and 92% and the “Population Pyknosed Nuclei (%)” value was 16% and 13%. For the same compound, the “Population Tubulin-Different-Phenotype (%)” value was 29% and 19% and the “Total Cell Count” value was 465 and 353. Nc1nc(CC(=O)Nc2ccc(CCNC[C@H](O)c3ccccc3)cc2)cs1 [MIRABEGRON] was tested, and the “Population Apoptotic (%)” value was 31% and 35%, the “Population Fragmented Nuclei (%)” value was 8% and 9% and the “Population Healthy Nuclei (%)” value was 77% and 82%. For the same compound, the “Population Hoechst High Intensity Objects (%)” value was 4% and 5%, the “Population Membrane Permeable-Phenotype (%)” value was 0% and the “Population Mitochondria Different-Phenotype (%)” value was 32% and 49%. For the same compound, the “Population Mitotic Cells (%)” value was 68% and 64%, the “Population Normal (%)” value was 95% and 94% and the “Population Pyknosed Nuclei (%)” value was 13% and 7%. For the same compound, the “Population Tubulin-Different-Phenotype (%)” value was 23% and the “Total Cell Count” value was 552 and 524.

Same assay, conditions: human, 48 h, 1 µM, compound concentration 1 uM
C[C@H](NC(=O)c1c(C(F)F)nn(C)c1Oc1cccc(C(F)(F)F)c1)c1ccc(C(=O)O)cc1 [PALUPIPRANT] was tested, and the “Population Apoptotic (%)” value was 25% and 21%, the “Population Fragmented Nuclei (%)” value was 13% and 14% and the “Population Healthy Nuclei (%)” value was 79% and 78%. The “Population Hoechst High Intensity Objects (%)” value was 2% and 4%, the “Population Membrane Permeable-Phenotype (%)” value was 1% and 0% and the “Population Mitochondria Different-Phenotype (%)” value was 17% and 18%. The “Population Mitotic Cells (%)” value was 75% and 78%, the “Population Normal (%)” value was 97% and 95% and the “Population Pyknosed Nuclei (%)” value was 7% and 6%. For the same compound, the “Population Tubulin-Different-Phenotype (%)” value was 13% and 9% and the “Total Cell Count” value was 916 and 867. Nc1nc(CC(=O)Nc2ccc(CCNC[C@H](O)c3ccccc3)cc2)cs1 [MIRABEGRON] was tested, and the “Population Apoptotic (%)” value was 18% and 28%, the “Population Fragmented Nuclei (%)” value was 13% and 17% and the “Population Healthy Nuclei (%)” value was 80% and 76%. For the same compound, the “Population Hoechst High Intensity Objects (%)” value was 1% and 0%, the “Population Membrane Permeable-Phenotype (%)” value was 1% and the “Population Mitochondria Different-Phenotype (%)” value was 14% and 21%. The “Population Mitotic Cells (%)” value was 81% and 71%, the “Population Normal (%)” value was 98% and 99% and the “Population Pyknosed Nuclei (%)” value was 5%. The “Population Tubulin-Different-Phenotype (%)” value was 10% and the “Total Cell Count” value was 1141 and 662.

Same assay, conditions: human, 48 h, 10 µM, compound concentration 10 uM
In the case of C[C@H](NC(=O)c1c(C(F)F)nn(C)c1Oc1cccc(C(F)(F)F)c1)c1ccc(C(=O)O)cc1 [PALUPIPRANT], the “Population Apoptotic (%)” value is reported as 29% and 28%, the “Population Fragmented Nuclei (%)” value is reported as 18% and 15% and the “Population Healthy Nuclei (%)” value is reported as 75% and 77%. The “Population Hoechst High Intensity Objects (%)” value was 1% and 3%, the “Population Membrane Permeable-Phenotype (%)” value was 1% and 0% and the “Population Mitochondria Different-Phenotype (%)” value was 24% and 28%. The “Population Mitotic Cells (%)” value was 70% and 71%, the “Population Normal (%)” value was 98% and 96% and the “Population Pyknosed Nuclei (%)” value was 6%. For the same compound, the “Population Tubulin-Different-Phenotype (%)” value was 16% and 17% and the “Total Cell Count” value was 821 and 554. Nc1nc(CC(=O)Nc2ccc(CCNC[C@H](O)c3ccccc3)cc2)cs1 [MIRABEGRON] was tested, and the “Population Apoptotic (%)” value was 26% and 28%, the “Population Fragmented Nuclei (%)” value was 12% and the “Population Healthy Nuclei (%)” value was 78% and 80%. The “Population Hoechst High Intensity Objects (%)” value was 3% and 2%, the “Population Membrane Permeable-Phenotype (%)” value was 0% and the “Population Mitochondria Different-Phenotype (%)” value was 25% and 30%. The “Population Mitotic Cells (%)” value was 73% and 71%, the “Population Normal (%)” value was 96% and 97% and the “Population Pyknosed Nuclei (%)” value was 8% and 6%. For the same compound, the “Population Tubulin-Different-Phenotype (%)” value was 16% and 15% and the “Total Cell Count” value was 818 and 750.
